Results taken from ChEMBL document CHEMBL1138570, “2-Acylhydrazino-5-arylpyrrole derivatives: synthesis and antifungal activity evaluation” (Eur J Med Chem, 2009).
Values after ≈ are worked out from the molar mass of the structure shown.

Experiments:
Type in all cases: functional
Pichia kudriavzevii [1] = assay: Antimicrobial activity against Candida krusei after 72 hrs by broth microdilution method
In short: (§1)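 MFC: after MIC reading, a sample from each well was plated on Sabouraud dextrose agar and incubated 72 h at 35 °C. MFC was taken as the minimum concentration killing >99% of the original inoculum. The MIC step was NCCLS broth microdilution in MOPS-buffered RPMI 1640 (pH 7.0), with 2 ×10⁴ cells/mL, overnight at 35 °C.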

Nakaseomyces glabratus [2] = assay: Antimicrobial activity against Candida glabrata by broth microdilution method
In short: (§2)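 MIC by NCCLS broth microdilution. Medium was RPMI 1640 with L-glutamine, buffered with 0.165 M MOPS at pH 7.0. Twofold drug dilutions ran 0.008–200 mg/L. Inoculum was set spectrophotometrically to 10⁶ CFU/mL, then diluted in medium to 2 ×10⁴ cells/mL. Plates were incubated overnight at 35 °C in humid air, agitated, and read visually and at 450 nm.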

Pichia kudriavzevii [3] = assay: Antimicrobial activity against Candida krusei by broth microdilution method; in short: as §2
Candida parapsilosis [4] = assay: Antimicrobial activity against Candida parapsilosis after 72 hrs by broth microdilution method; conditions: Lodderomyces parapsilosis; in short: as §1
Nakaseomyces glabratus [5] = assay: Antimicrobial activity against Candida glabrata after 72 hrs by broth microdilution method; in short: as §1
Candida albicans [6] = assay: Antimicrobial activity against Candida albicans ATCC 10231 by broth microdilution method; in short: as §2
Candida parapsilosis [7] = assay: Antimicrobial activity against Candida parapsilosis by broth microdilution method; conditions: Lodderomyces parapsilosis; in short: as §2
Candida albicans [8] = assay: Antimicrobial activity against Candida albicans ATCC 10231 after 72 hrs by broth microdilution method; conditions: ATCC 10231, 72 h; in short: as §1

SMILES | MFC (Pichia kudriavzevii [1]) [µg/mL] | MIC (Nakaseomyces glabratus [2]) [µg/mL] | MIC (Pichia kudriavzevii [3]) [µg/mL] | MFC (Candida parapsilosis [4]) [µg/mL] | MFC (Nakaseomyces glabratus [5]) [µg/mL] | MIC (Candida albicans [6]) [µg/mL] | MIC (Candida parapsilosis [7]) [µg/mL] | MFC (Candida albicans [8]) [µg/mL]
CCOC(=O)c1cc(-c2ccc(OC)cc2)[nH]c1NNC(=O)CCOC | 100 (≈ 277 µM) | 12.5 (≈ 34.6 µM) | 50 (≈ 138 µM) | 100 (≈ 277 µM) | 100 (≈ 277 µM) | 6.25 (≈ 17.3 µM) | 25 (≈ 69.2 µM) | 6.25 (≈ 17.3 µM)
CCCC(=O)NNc1[nH]c(-c2ccc(OC)cc2)cc1C(=O)OCC | 100 (≈ 290 µM) | > 100 | 50 (≈ 145 µM) | > 100 | > 100 | 12.5 (≈ 36.2 µM) | 12.5 (≈ 36.2 µM) | 12.5 (≈ 36.2 µM)
CCOC(=O)c1cc(-c2ccccc2)[nH]c1NNC(=O)Cc1ccc(OC)cc1 | > 100 | > 100 | 50 (≈ 127 µM) | > 100 | > 100 | > 100 | 50 (≈ 127 µM) | > 100
CCOC(=O)c1cc(-c2ccccc2)[nH]c1NNC(=O)CCOC | 50 (≈ 151 µM) | 6.25 (≈ 18.9 µM) | 12.5 (≈ 37.7 µM) | 25 (≈ 75.4 µM) | 25 (≈ 75.4 µM) | 3.12 (≈ 9.42 µM) | 6.25 (≈ 18.9 µM) | 6.25 (≈ 18.9 µM)
CC(=O)NNc1[nH]c(-c2ccccc2)cc1C#N | 6.25 (≈ 26 µM) | 6.25 (≈ 26 µM) | 3.12 (≈ 13 µM) | 12.5 (≈ 52 µM) | 12.5 (≈ 52 µM) | 3.12 (≈ 13 µM) | 3.12 (≈ 13 µM) | 3.12 (≈ 13 µM)
CCOC(=O)c1cc(-c2ccccc2)[nH]c1NNC(=O)CC | 25 (≈ 83 µM) | 6.25 (≈ 20.7 µM) | 12.5 (≈ 41.5 µM) | 25 (≈ 83 µM) | 12.5 (≈ 41.5 µM) | 3.12 (≈ 10.4 µM) | 6.25 (≈ 20.7 µM) | 12.5 (≈ 41.5 µM)
CCOC(=O)c1cc(-c2ccc(OC)cc2)[nH]c1NNC(=O)CC | 100 (≈ 302 µM) | 6.25 (≈ 18.9 µM) | 25 (≈ 75.4 µM) | 25 (≈ 75.4 µM) | 12.5 (≈ 37.7 µM) | 3.12 (≈ 9.42 µM) | 12.5 (≈ 37.7 µM) | 12.5 (≈ 37.7 µM)
CCCC(=O)NNc1[nH]c(-c2ccc(Cl)cc2)cc1C(=O)OCC | > 100 | > 100 | > 100 | > 100 | > 100 | > 100 | > 100 | > 100
CCCC(=O)NNc1[nH]c(-c2ccc(C)cc2)cc1C(=O)OCC | > 100 | > 100 | > 100 | > 100 | > 100 | > 100 | 25 (≈ 75.9 µM) | > 100
CCOC(=O)c1cc(-c2ccc(C)cc2)[nH]c1NNC(C)=O | > 100 | > 100 | 100 (≈ 332 µM) | 50 (≈ 166 µM) | > 100 | > 100 | 50 (≈ 166 µM) | > 100
CCOC(=O)NNc1[nH]c(-c2ccccc2)cc1C(=O)OCC | 25 (≈ 78.8 µM) | 6.25 (≈ 19.7 µM) | 12.5 (≈ 39.4 µM) | 12.5 (≈ 39.4 µM) | 12.5 (≈ 39.4 µM) | 3.12 (≈ 9.83 µM) | 6.25 (≈ 19.7 µM) | 3.12 (≈ 9.83 µM)
CCOC(=O)c1cc(-c2ccccc2)[nH]c1NNC(C)=O | 50 (≈ 174 µM) | 12.5 (≈ 43.5 µM) | 50 (≈ 174 µM) | 100 (≈ 348 µM) | > 100 | 12.5 (≈ 43.5 µM) | 50 (≈ 174 µM) | 12.5 (≈ 43.5 µM)
CCOC(=O)NNc1[nH]c(-c2ccc(Cl)cc2)cc1C(=O)OCC | > 100 | > 100 | 50 (≈ 142 µM) | 12.5 (≈ 35.5 µM) | > 100 | 25 (≈ 71.1 µM) | 12.5 (≈ 35.5 µM) | > 100
CCOC(=O)NNc1[nH]c(-c2ccc(C)cc2)cc1C(=O)OCC | > 100 | 3.12 (≈ 9.42 µM) | 100 (≈ 302 µM) | > 100 | 25 (≈ 75.4 µM) | 6.25 (≈ 18.9 µM) | 100 (≈ 302 µM) | 6.25 (≈ 18.9 µM)
CCC(=O)NNc1[nH]c(-c2ccc(OC)cc2)cc1C(=O)OC | 6.25 (≈ 19.7 µM) | 6.25 (≈ 19.7 µM) | 6.25 (≈ 19.7 µM) | 12.5 (≈ 39.4 µM) | 12.5 (≈ 39.4 µM) | 3.12 (≈ 9.83 µM) | 3.12 (≈ 9.83 µM) | 3.12 (≈ 9.83 µM)
CCOC(=O)NNc1[nH]c(-c2ccccc2)cc1C(=O)OC | 25 (≈ 82.4 µM) | 3.12 (≈ 10.3 µM) | 6.25 (≈ 20.6 µM) | 12.5 (≈ 41.2 µM) | 12.5 (≈ 41.2 µM) | 3.12 (≈ 10.3 µM) | 3.12 (≈ 10.3 µM) | 6.25 (≈ 20.6 µM)
CCOC(=O)NNc1[nH]c(-c2ccc(OC)cc2)cc1C(=O)OC | > 100 | 12.5 (≈ 37.5 µM) | 50 (≈ 150 µM) | > 100 | 50 (≈ 150 µM) | 3.12 (≈ 9.36 µM) | 25 (≈ 75 µM) | 6.25 (≈ 18.7 µM)
CCOC(=O)NNc1[nH]c(-c2ccc(OC)cc2)cc1C(=O)OCC | 100 (≈ 288 µM) | 6.25 (≈ 18 µM) | 12.5 (≈ 36 µM) | 25 (≈ 72 µM) | 25 (≈ 72 µM) | 3.12 (≈ 8.98 µM) | 6.25 (≈ 18 µM) | 3.12 (≈ 8.98 µM)
